The subject of data set [1] is Rattus norvegicus. Briefly: Anticonvulsant activity in Sprague-Dawley rat assessed as protection against pilocarpine-induced status epilepticus at 600 mg/kg, ip. In kind it is functional, organism-based. Set-up: dose 600 mg/kg. Put shortly:
(§1)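 Male Sprague–Dawley rats (150–180 g) received compound ip at 600 mg/kg, then a challenge dose of pilocarpine. Seizure severity graded on the Racine scale; rats were scored as protected or not, and body weight change was taken 24 h after the first stage III seizure.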

Data set [2] deals with Rattus norvegicus. Briefly: Anticonvulsant activity in Sprague-Dawley rat assessed as protection against subcutaneous pentylenetetrazole-induced seizures at 50 mg/kg po after 4 hrs. In kind it is functional. The method, boiled down: (§2)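 Oral fixed dose of 50 mg/kg in male Sprague–Dawley rats (0.5% methylcellulose/water suspension), four rats per group. Pentylenetetrazole 70 mg/kg given sc at each test time (0.25, 0.5, 1, 2, 4 h); protection from clonic seizures counted per four rats, with motor impairment studied in parallel.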

Data set [3] relates to Rattus norvegicus. Briefly: Anticonvulsant activity in Sprague-Dawley rat assessed as protection against pilocarpine-induced status epilepticus at 600 mg/kg, ip measured after clonus of one of the fore limbs seizure stage. Also on record: dose 600 mg/kg. The format is functional, organism-based. The method, boiled down:
as §1

Data set [4] concerns Rattus norvegicus. In words: Toxicity in Sprague-Dawley rat assessed as change in body weight at 600 mg/kg, ip measured after 24 hrs of clonus of one of the fore limbs seizure stage in protected rat. Particulars: in vivo. Also on record: dose 600 mg/kg, route intraperitoneal. The format is organism-based. The method, boiled down: as §1
Data set [5] relates to Rattus norvegicus. Briefly: Toxicity in Sprague-Dawley rat assessed as change in body weight at 600 mg/kg, ip measured after 24 hrs of clonus of one of the fore limbs seizure stage in non-protected rat. In kind it is organism-based. Set-up: dose 600 mg/kg, route intraperitoneal. Particulars: in vivo. Put shortly:
as §1

The subject of data set [6] is Mus musculus. In words: Anticonvulsant activity in CF1 albino mouse assessed as protection against subcutaneous pentylenetetrazole-induced seizures at 300 mg/kg, ip after 4 hrs. Also on record: dose 300 mg/kg. The format is functional, organism-based. The method, boiled down:
(§3)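 Male CF-1 mice; compounds suspended in 0.5% methylcellulose/water and injected ip at 30, 100 and 300 mg/kg. MES, scPTZ (pentylenetetrazole 85 mg/kg sc at the test time) and rotarod neurotoxicity were scored at 0.5 and 4 h. Value is the lowest dose active or toxic in half or more of the animals; signs such as ataxia or tremor were recorded.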

Data set [7] deals with Mus musculus. In words: Neurotoxicity in ip dosed CF1 albino mouse assessed as dose required to cause toxicity after 0.5 hrs by rotarod test. The format is organism-based. Particulars: in vivo. Put shortly:
as §3

Data set [8] concerns Rattus norvegicus. Briefly: Anticonvulsant activity in Sprague-Dawley rat assessed as protection against maximal electroshock-induced seizures at 30 mg/kg po after 2 hrs. In kind it is functional. Put shortly:
(§4)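 Male Sprague–Dawley rats, four per group, given 30 mg/kg orally as a 0.5% methylcellulose/water suspension. MES protection scored at 0.25, 0.5, 1, 2 and 4 h after dosing, motor impairment checked in parallel; data are the number of the four rats protected.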
For orientation: In the maximal electroshock model the usual endpoint is tonic extension of the hind limbs.

The test system of data set [9] is Mus musculus. In words: Anticonvulsant activity in CF1 albino mouse assessed as protection against maximal electroshock-induced seizures at 300 mg/kg, ip after 4 hrs. The format is functional, organism-based. Also on record: dose 300 mg/kg. The method, boiled down:
as §3

Data set [10] has as its system Rattus norvegicus. In words: Anticonvulsant activity in Sprague-Dawley rat assessed as protection against maximal electroshock-induced seizures at 30 mg/kg po after 1 hr. In kind it is functional. Put shortly: as §4
Data set [11] concerns Rattus norvegicus. Briefly: Anticonvulsant activity in Sprague-Dawley rat assessed as protection against maximal electroshock-induced seizures at 30 mg/kg po after 4 hrs. The format is functional. The method, boiled down:
as §4

Data set [12] concerns Mus musculus. In words: Anticonvulsant activity in ip dosed CF1 albino mouse assessed as dose required to protect against maximal electroshock-induced seizures after 0.5 hrs. In kind it is functional. The method, boiled down: as §3
In data set [13] the test system is Rattus norvegicus. In words: Anticonvulsant activity in Sprague-Dawley rat assessed as protection against subcutaneous pentylenetetrazole-induced seizures at 50 mg/kg po after 0.5 hrs. In kind it is functional. The method, boiled down:
as §2

Data set [14] has as its system Mus musculus. Briefly: Neurotoxicity in ip dosed CF1 albino mouse assessed as dose required to cause toxicity after 4 hrs by rotarod test. In kind it is organism-based. Conditions: in vivo. The method, boiled down:
as §3

Data set [15] deals with Rattus norvegicus. Briefly: Anticonvulsant activity in Sprague-Dawley rat assessed as protection against subcutaneous pentylenetetrazole-induced seizures at 50 mg/kg po after 2 hrs. In kind it is functional. The method, boiled down: as §2
Data set [16] deals with Mus musculus. In words: Neurotoxicity in CF1 albino mouse assessed as myoclonic jerks at 100 mg/kg, ip after 4 hrs by rotarod test. In kind it is toxicity, organism-based. Set-up: dose 100 mg/kg, route intraperitoneal. Conditions: in vivo. Put shortly:
as §3
On the technique in general: Falling from the rotarod earlier than controls is read as motor impairment.

Data set [17] has as its system Rattus norvegicus. Briefly: Anticonvulsant activity in Sprague-Dawley rat assessed as protection against subcutaneous pentylenetetrazole-induced seizures at 50 mg/kg po after 1 hr. In kind it is functional. The method, boiled down:
as §2

In data set [18] the test system is Rattus norvegicus. Briefly: Anticonvulsant activity in Sprague-Dawley rat assessed as protection against maximal electroshock-induced seizures at 30 mg/kg po after 0.25 hrs. In kind it is functional. The method, boiled down: as §4
Data set [19] has as its system Rattus norvegicus. In words: Anticonvulsant activity in Sprague-Dawley rat assessed as protection against maximal electroshock-induced seizures at 30 mg/kg po after 0.5 hrs. The format is functional. The method, boiled down: as §4
Data set [20] deals with Rattus norvegicus. Briefly: Anticonvulsant activity in Sprague-Dawley rat assessed as protection against subcutaneous pentylenetetrazole-induced seizures at 50 mg/kg po after 0.25 hrs. The format is functional, organism-based. Set-up: dose 50 mg/kg. The method, boiled down:
as §2

Data set [21] deals with Mus musculus. Briefly: Neurotoxicity in CF1 albino mouse assessed as unable to grasp rotarod at 300 mg/kg, ip after 4 hrs by rotarod test. Conditions: in vivo. Also on record: dose 300 mg/kg, route intraperitoneal. In kind it is toxicity, organism-based. Put shortly:
as §3

Data set [22] can be described thus: Neurotoxicity in po dosed Sprague-Dawley rat by rotarod test. Conditions: in vivo. In kind it is toxicity, organism-based. Put shortly: (§5)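 Male Sprague–Dawley rats dosed orally (0.5% methylcellulose/water suspension), groups of eight, tested at the previously estimated time of peak effect. Doses varied until at least three points lay in the 10–90% range of protection (MES, scPTZ) or minimal rotarod neurotoxicity. ED50/TD50 with 95% confidence intervals came from regression; PI = TD50/ED50.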

Data set [23] deals with Mus musculus. In words: Anticonvulsant activity in ip dosed CF1 albino mouse assessed as dose required to protect against maximal electroshock-induced seizures after 4 hrs. In kind it is functional. Put shortly:
as §3

In data set [24] the test system is Rattus norvegicus. In words: Anticonvulsant activity in po dosed Sprague-Dawley rat assessed as time required to peak protection against seizures. The format is functional.
Data set [25] deals with Rattus norvegicus. Briefly: Anticonvulsant activity in po dosed Sprague-Dawley rat assessed as protection against maximal electroshock-induced seizures. In kind it is functional. The method, boiled down:
as §5

In data set [26] the test system is Mus musculus. In words: Neurotoxicity in CF1 albino mouse at 300 mg/kg, ip after 4 hrs by rotarod test. Set-up: dose 300 mg/kg, route intraperitoneal. The format is toxicity, organism-based. Particulars: in vivo. Put shortly:
as §3

Data set [27] concerns Mus musculus. Briefly: Anticonvulsant activity in ip dosed CF1 albino mouse assessed as dose required to protect against subcutaneous pentylenetetrazole-induced seizures after 0.5 hrs. The format is functional. The method, boiled down: as §3
Data set [28] concerns Rattus norvegicus. Briefly: Anticonvulsant activity in po dosed Sprague-Dawley rat assessed as protection against subcutaneous pentylenetetrazole-induced seizures. In kind it is functional. Put shortly:
as §5

Data set [29] deals with Mus musculus. Briefly: Neurotoxicity in CF1 albino mouse assessed as unable to grasp rotarod at 100 mg/kg, ip after 4 hrs by rotarod test. In kind it is toxicity, organism-based. Set-up: dose 100 mg/kg, route intraperitoneal. Conditions: in vivo. The method, boiled down: as §3
For data set [30], the species on record is Rattus norvegicus. In words: Protection index, ratio of TD50 for Sprague-Dawley rat by rotarod test to ED50 for Sprague-Dawley rat by maximal electroshock test. The format is functional. Put shortly: as §5
The subject of data set [31] is Mus musculus. In words: Anticonvulsant activity in ip dosed CF1 albino mouse assessed as dose required to protect against subcutaneous pentylenetetrazole-induced seizures after 4 hrs. The format is functional. Put shortly:
as §3

Structures are written as SMILES. The source made the active and inactive calls. The rule behind the calls is not given here.

From ChEMBL document CHEMBL1250467, “Design, synthesis, and anticonvulsant activity of new N-Mannich bases derived from spirosuccinimides and spirohydantoins” (Bioorg Med Chem, 2010) come the findings set out here.

A word on the TD50: it is the dose at which the toxic effect under study appears in half of the subjects. High values mean harm only at a large dose, low ones harm at a small dose. One may read the ED50 as the midpoint of the dose-response relation.

For `O=C1CC2(CCc3ccccc3C2)C(=O)N1CN1CCN(c2ccc(F)cc2)CC1` (stereo unspecified), the outcome in the data set on Rattus norvegicus [1], in the data set with Rattus norvegicus [3], with Mus musculus [6], in the data set on Mus musculus [9], in the data set with Rattus norvegicus [10] and in the data set with Rattus norvegicus [13] was inactive. Besides, the result with Rattus norvegicus [17], with Rattus norvegicus [18], with Rattus norvegicus [19] and with Rattus norvegicus [20] was inactive. Further, the Activity was 25% with Rattus norvegicus [2]; “Non-toxic” with Rattus norvegicus [4]; 20 g with Rattus norvegicus [5]; 300 mg/kg with Mus musculus [7]; 25% in the data set on Rattus norvegicus [8]; 25% in the data set on Rattus norvegicus [11]. Further, the Activity is 100 mg/kg in the data set with Mus musculus [12], 300 mg/kg in the data set on Mus musculus [14], 25% in the data set on Rattus norvegicus [15] and “Toxic” in the data set with Mus musculus [16].

Regarding `O=C1CC2(CCc3ccccc3C2)C(=O)N1CN1CCOCC1` (stereo unspecified), the Activity result in the data set on Mus musculus [21] was “Non-toxic”; in the data set with Rattus norvegicus [2] it was 25%; in the data set with Mus musculus [23], 300 mg/kg; with Rattus norvegicus [8], 25%; in the data set on Mus musculus [26] it was “Non-toxic”; with Rattus norvegicus [10] it was 25%. In addition, the Activity with Rattus norvegicus [11] was 50%; in the data set with Mus musculus [12], 100 mg/kg; with Rattus norvegicus [13], 25%; in the data set on Mus musculus [27] it was 100 mg/kg; with Rattus norvegicus [15], 25%; in the data set on Rattus norvegicus [17], 25%. The Activity amounted to 50% with Rattus norvegicus [18] and 25% in the data set with Rattus norvegicus [19]. The same compound showed a TD50 in data set [22] of more than 500 mg/kg. The Time in the data set on Rattus norvegicus [24] came out at 0.5 h. The outcome in the data set on Mus musculus [6] and in the data set on Rattus norvegicus [20] was inactive. Also, the results for the median effective dose (ED50) in the data set with Rattus norvegicus [25] and with Rattus norvegicus [28] were more than 160 mg/kg and more than 150 mg/kg, respectively.

`O=C1NC2(CCc3ccccc3C2)C(=O)N1CN1CCN(CCO)CC1` (stereo unspecified): in data set [22], the TD50 is more than 300 mg/kg. For the same compound, the Activity in the data set with Mus musculus [23] was 300 mg/kg; in the data set with Rattus norvegicus [8], 100%; in the data set with Mus musculus [29], “Non-toxic”; with Mus musculus [26], “Non-toxic”; with Rattus norvegicus [10], 50%; in the data set with Rattus norvegicus [11] it was 100%. Further, the Activity in the data set on Mus musculus [12] was 100 mg/kg; in the data set on Mus musculus [27] it was 100 mg/kg; with Rattus norvegicus [19], 25%; in the data set on Mus musculus [31], 300 mg/kg. For the same compound, the Time in the data set on Rattus norvegicus [24] amounted to 4 h. The ED50 was 14.9 mg/kg with Rattus norvegicus [25] and more than 250 mg/kg in the data set on Rattus norvegicus [28]. For the same compound, the PI in the data set listed under Rattus norvegicus [30] is more than 20.09. In the data set on Rattus norvegicus [18], the result was inactive.
